Compound activity deposited in PubChem BioAssay by several laboratories.
Hits are enriched below; roughly 1.6% of the tested compounds scored in any of these assays.
SENP1 inh: SENP1 (human) catalytic domain inhibition; Q9P0U3; recombinant SENP1 catalytic domain, CyPet-SUMO1-YPet FRET cleavage; inhibition, % at 10 µM; hit rate 0.21% among 360,000;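 active = inhibition at least 30% at 10 µM, raw YFP signal under a set limit, fluorescence ratio 0.5 to 1.5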
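Controls: no-enzyme wells low, DMSO-plus-enzyme wells high control. Test system: human recombinant His6-tagged SENP1 catalytic domain enzyme. Reagent: SFCypet-SUMO1-SFYpet FRET protein substrate, 25 nM final. Doses: one dose per compound, 10 µM, 0.5% DMSO. Detection: FRET, CFP and YFP emission. Timing: 50 min reaction at room temperature.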
CSN inh: CSN deneddylation inhibition | Q92905 | Purified CSN, SCF-Nedd8-OG deneddylation, fluorescence polarization | inhibition, % at 12.5 µM | hit rate 0.38% among 360,000 | AID 651999;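 active = pattern-corrected inhibition above about 35%, with an unprinted fluorescence ratio check between 0.5 and 1.5, limit read from the data, passing the limit was not always enough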
Target sequence (Q92905 whole entry, looked up, one chain of several): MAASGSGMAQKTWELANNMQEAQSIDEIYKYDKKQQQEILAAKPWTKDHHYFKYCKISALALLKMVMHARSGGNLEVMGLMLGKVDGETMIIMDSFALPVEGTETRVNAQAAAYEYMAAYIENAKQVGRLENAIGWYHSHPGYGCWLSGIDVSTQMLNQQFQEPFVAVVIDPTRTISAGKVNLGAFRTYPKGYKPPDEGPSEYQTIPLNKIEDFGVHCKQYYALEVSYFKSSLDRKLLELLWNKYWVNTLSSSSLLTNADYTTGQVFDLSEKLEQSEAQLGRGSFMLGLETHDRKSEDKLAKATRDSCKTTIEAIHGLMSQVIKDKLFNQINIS
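assay system = purified human Csn5 enzyme expressed in HEK293T cells | amount = 0.24 nM enzyme | buffer or medium = Tris/NaCl/DTT buffer, pH 7.5 | reagent = 10 nM SCFSkp2-Nedd8OG | compound = one concentration, 12.5 µM, 0.25% DMSO | times = 90 min reaction at room temperature | signal = FP | read-out basis = % inhibition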
Rpn11 block: blocks the human proteasome subunit Rpn11; human 26S proteasome, Ub4-pepOG fluorescence polarization; 20S core pre-blocked with epoxomicin; hit rate 0.59% among 360,000; O00487; inhibition, % at 20 µM;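 active = inhibition at 20 µM, scaled to each plate's controls, above about 33%, limit read from the data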
Target sequence (O00487 whole entry, looked up): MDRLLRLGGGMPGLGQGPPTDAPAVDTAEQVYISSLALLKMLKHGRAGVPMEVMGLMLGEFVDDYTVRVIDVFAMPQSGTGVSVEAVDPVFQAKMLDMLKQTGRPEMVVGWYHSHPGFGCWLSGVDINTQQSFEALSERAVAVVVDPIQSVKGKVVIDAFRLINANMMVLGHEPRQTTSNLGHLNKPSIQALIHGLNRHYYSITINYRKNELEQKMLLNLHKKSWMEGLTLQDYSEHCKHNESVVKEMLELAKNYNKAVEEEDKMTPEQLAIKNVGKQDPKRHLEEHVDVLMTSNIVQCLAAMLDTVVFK
HNF4A DNA FP: change in binding of human HNF4 alpha to DNA | P41235 | HNF4a-FITC DNA binding, fluorescence polarization, 1 h | hit rate 0.3% among 360,000 | activity change, % at 10 µM; in the data active = activity change above about 30%, passing the limit was not always enough
TPT1 inhibitor: inhibitors of Candida albicans tRNA 2'-phosphotransferase TPT1. recombinant caTPT1, FP RNA substrate dephosphorylation. inhibition, % at 5 µM. hit rate 0.81% among 300,000. AID 1962;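 active = inhibition above the mean of all tested compounds plus 3 SD, set per screening campaign, cut at about 24% in these data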
Rpn11 confirm: Rpn11 inhibition confirmation, single concentration. purified human 26S proteasome, Ub4-pepOG fluorescence polarization; proteasome pretreated with epoxomicin. AID 602318. shares compounds with Rpn11 block. inhibition, % at 20 µM. hit rate 29% among 1,900
MMP-2 counter: MMP-2 (human) inhibition counter-screen. shares compounds with Rpn11 block. inhibition, % at 20 µM. AID 602330. recombinant MMP-2, FRET peptide cleavage fluorescence. hit rate 4% among 1,900;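 note: human MMP-2 activated beforehand with APMA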
Thrombin FP: blocks bovine thrombin, flagging nonselective RPN11 hits; inhibition, % at 20 µM; hit rate 13% among 1,900; bovine thrombin cleavage of Ub4-pepOG, fluorescence polarization; shares compounds with Rpn11 block;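 active = mean inhibition at least 40% at 20 µM, or signal 3 deviations below plate average, so some actives read negative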
Of the large screens only hits and unclear results are named; the others gave an inactive call (follow-up assays come after a bar, where shown). Cut-off read from the data, not from the text of the source, unless noted: active = inhibition above about 40%; inactive = the rest.

Cc1ccc(Nc2c(-c3ccc(N(C)C)cc3)nc3ncccn23)cc1	none
O=C(CSc1nc(-c2ccccc2)nc2c1Cc1ccccc1O2)Nc1ccccc1	none (no result: SENP1 inh, CSN inh, Rpn11 block, HNF4A DNA FP)
Cc1cc(/C=C2\Cc3ccccc3C2=O)c(C)n1-c1ccccc1	Rpn11 block 56 | Rpn11 confirm 124 | MMP-2 counter inactive | Thrombin FP 105
CC(=O)c1cccc(N(CC(=O)NC2CCCCC2)C(=O)CCC(=O)Nc2nc(C)cs2)c1	none
COc1ccccc1NC(=O)CSc1ccc(-c2ccc(-n3cccn3)cc2)nn1	Rpn11 block 97 | Rpn11 confirm 117 | MMP-2 counter inactive | Thrombin FP inactive
COc1ccc(C(=O)/C=C/c2ccccc2)c(OC)c1	none
CC(C)c1c(O)ccc2c1CC[C@H]1C(C)(C)CCC[C@]21C	none (no result: TPT1 inhibitor)
CCOC(=O)C1=C(C)N=c2s/c(=C\c3ccc(OCC(=O)O)cc3)c(=O)n2C1c1ccc(Cl)cc1 (centres undefined)	Rpn11 block 46 (no result: TPT1 inhibitor) | Rpn11 confirm 91 | MMP-2 counter inactive | Thrombin FP inactive
CCO[C@@H]1OC(C(=O)N2CCN(Cc3ccccc3)CC2)=C[C@H](c2coc3ccccc3c2=O)[C@H]1CCCO	none (no result: SENP1 inh, CSN inh, Rpn11 block, HNF4A DNA FP)
COc1cc(/C=C2\COC/C(=C\c3ccc(O)c(OC)c3)C2=O)ccc1O	none
O=C(Nc1ccccc1C(=O)O)c1ccc2c(c1)C(=O)N(c1cccc([N+](=O)[O-])c1)C2=O	none
O=C(CCCSc1nc(-c2ccco2)cc(C(F)(F)F)n1)NCc1cccs1	Rpn11 block 33 | Rpn11 confirm inactive | MMP-2 counter inactive | Thrombin FP inactive
Cc1nc2ccc(NC(=O)c3ccc(Cl)c(S(=O)(=O)N(C)c4ccccc4)c3)cc2s1	Rpn11 block 81 | Rpn11 confirm 61 | MMP-2 counter inactive | Thrombin FP 52
O=C(NN1C(=O)/C(=C/c2cccs2)SC1=S)c1cccnc1	Rpn11 block 42.1 | Rpn11 confirm inactive | MMP-2 counter inactive | Thrombin FP inactive
COc1ccc(NC(=O)CN(C)S(=O)(=O)c2ccc(Cl)cc2)c([N+](=O)[O-])c1	Rpn11 block 39 | Rpn11 confirm inactive | MMP-2 counter inactive | Thrombin FP inactive
O=C(N/N=C/c1ccc(Br)cc1)c1ccc(NC(=O)c2ccccc2)cc1	Rpn11 block 140 (no result: TPT1 inhibitor) | Rpn11 confirm inactive | MMP-2 counter inactive | Thrombin FP inactive
COc1ccc(C(=O)NCC(=O)OCC(=O)Nc2cc([N+](=O)[O-])ccc2F)cc1	none
Cc1ccc(S(=O)(=O)Nc2cc(Cl)c(O)c3ncccc23)cc1	Rpn11 block 72.0 | Rpn11 confirm 76.2 | MMP-2 counter 51.8 | Thrombin FP inactive
Nc1nc(Nc2cccc(Cl)c2)n[nH]1	none
COc1ccc(OC)c(CCNC(=O)c2ccc3c(c2)N(Cc2ccc(F)cc2)CCS3)c1	none
O=c1[nH]c(-c2ccc3c(c2)OCO3)nc2c1sc(=S)n2-c1ccccc1	Rpn11 block 63 | Rpn11 confirm inactive | MMP-2 counter inactive | Thrombin FP inactive
CCCCC(=O)N(Cc1ccc(F)cc1)C1CCS(=O)(=O)C1 (centres undefined)	Rpn11 block 36 | Rpn11 confirm inactive | MMP-2 counter inactive | Thrombin FP inactive
Cc1ccc(NC(=O)CN2C(=O)S/C(=C\c3ccc(OCC(=O)O)c(Br)c3)C2=O)cc1	none
CCOC(=O)c1sc(NC(=O)/C=C/c2c(F)cccc2Cl)nc1C	Rpn11 block 48, HNF4A DNA FP 34 | Rpn11 confirm inactive | MMP-2 counter inactive | Thrombin FP inactive
CC(C)C(=O)Nc1ccc(NC(=O)c2cc3ccccc3o2)cc1	Rpn11 block 177 | Rpn11 confirm inactive | MMP-2 counter inactive | Thrombin FP inactive
COc1cccc(OC)c1C(=O)NCCN1CCN(C(=O)c2c(OC)cccc2OC)CC1	Rpn11 block 134 | Rpn11 confirm inactive | MMP-2 counter inactive | Thrombin FP inactive
COc1cc(C(=O)Nc2nnc(-c3sccc3C)s2)cc(OC)c1OC	CSN inh 59, Rpn11 block 174 | Rpn11 confirm inactive | MMP-2 counter inactive | Thrombin FP 64
CCc1nc2ccc(C(=O)N(CC)CCN(C)C)cn2c1N(CC)CCOC	none (no result: TPT1 inhibitor)
CN1/C(=C/C(=O)c2nc(S(C)(=O)=O)ncc2Cl)C(C)(C)c2ccccc21	SENP1 inh 42, Rpn11 block 49 | Rpn11 confirm inactive | MMP-2 counter inactive | Thrombin FP inactive
CC(=O)C1=C(O)C2(C)c3c(O)c(C)c(O)c(C(C)=O)c3OC2CC1=O (centres undefined)	Rpn11 block 54, HNF4A DNA FP 51 (no result: TPT1 inhibitor) | Rpn11 confirm 69 | MMP-2 counter inactive | Thrombin FP 91
CCOC(=O)CCC(=O)Nc1ccc([N+](=O)[O-])cc1C	Rpn11 block 138, HNF4A DNA FP 30 | Rpn11 confirm inactive | MMP-2 counter inactive | Thrombin FP inactive
CNC(=O)c1cc(NC(=O)CCn2nc(-c3ccc(C)cc3)c3ccccc3c2=O)ccc1OC	none
Cc1ccc(NC(=O)CSc2nnc(CNC(=O)c3ccco3)n2C)cc1	none
Cc1cc(C)cc(NC(=O)Cn2nnc(C(=O)NCc3ccc4c(c3)OCO4)c2N)c1	Rpn11 block 157.1 | Rpn11 confirm 101.3 | MMP-2 counter inactive | Thrombin FP inactive
NC(=O)c1ncn([C@@H]2O[C@H](CNC(=O)[C@H](N)CSCc3ccccc3)[C@@H](O)[C@H]2O)n1	none (no result: TPT1 inhibitor)
Cc1cc(C)n(CC(O)Cn2c3ccccc3c3ccccc32)c(=O)n1 (centres undefined)	Rpn11 block 48 | Rpn11 confirm inactive | MMP-2 counter inactive | Thrombin FP inactive
COCCN(CC(=O)Nc1cccc(C)c1C)C(=O)Cn1c(=O)cnc2ccccc21	none (no result: TPT1 inhibitor)
CCN1CCC(NCCc2ccc(F)cc2)CC1	none
COc1cc(/C=C2/SC(=S)N(CC(=O)Nc3nc4ccccc4s3)C2=O)cc(OC)c1OC	Rpn11 block 51 | Rpn11 confirm 52 | MMP-2 counter inactive | Thrombin FP inactive
COc1ccc(NS(=O)(=O)c2cc([N+](=O)[O-])ccc2N/N=C/c2c(C)[nH]c3ccccc23)cc1	Rpn11 block 65.2, HNF4A DNA FP 76.8 (no result: TPT1 inhibitor) | Rpn11 confirm 43.8 | MMP-2 counter inactive | Thrombin FP inactive
Cc1cccc(CNC(=O)c2ccccc2N)c1	Rpn11 block 198 | Rpn11 confirm inactive | MMP-2 counter inactive | Thrombin FP inactive
COc1ccc(NC(=O)/C=C/c2ccccc2)c([N+](=O)[O-])c1	none
O=C1C(Cc2ccc3[nH]ccc3c2)NC(=S)N1c1ccccc1 (centres undefined)	none
